Consider one compound from ChEMBL document CHEMBL5338796, “Discovery of a Selective and Orally Bioavailable FGFR2 Degrader for Treating Gastric Cancer” (J Med Chem, 2023).

Data set [1] concerns BaF3. Briefly: Antiproliferative activity against mouse BaF3 cells expressing Tel-FGFR4 assessed as cell growth inhibition measured after 72 hrs by celltiter-glo reagent based assay. The format is functional. The following applies: BaF3, 72 h. In a few lines: (§1)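 Ba/F3 cells stably expressing cytoplasmic TEL-FGFR1, -2, -3 or -4 fusions were treated in 96-well format, final DMSO 0.1%, for 72 h. Viability read by CellTiter-Glo luminescence after 10 min at room temperature. Inhibition calculated from blank- and control-corrected RLU; IC50 from 4-parameter concentration–response fit.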

Data set [2] has as its system BaF3. Briefly: Antiproliferative activity against mouse BaF3 cells expressing Tel-FGFR1 assessed as cell growth inhibition measured after 72 hrs by celltiter-glo reagent based assay. The format is functional. The following applies: BaF3, 72 h. Put shortly: as §1
A short description of data set [3]: Toxicity in BALB/c mouse xenografted with human SNU-16 cells assessed as body weight loss at 20 mg/kg, po administered for 15 days and measured on day 2. The format is organism-based. The following applies: in vivo, 48 h, time 2 day. In a few lines: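 Female BALB/c nude mice, 5 weeks old (20–22 g), carried subcutaneous SNU-16 xenografts in the right flank. Dosing began at mean tumor volume 50–100 mm3, after randomization by body weight, n = 5. Mice received 20 mg/kg/day by gavage in 0.5% CMC-Na, QD for 15 d, with vehicle controls. Body weight was measured every 2 days.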
In general terms: A xenograft is tissue or cells of one species grown in another, often human tumour cells in immunodeficient mice.

Data set [4] concerns the target T1, Protein cereblon/Fibroblast growth factor receptor 2 (Homo sapiens, UniProt P21802+Q96SW2). Description: PROTAC activity at CRBN/FGFR2 in human KATO III stomach cancer cell line assessed as FGFR2 degradation measured for 6 hrs in presence of bortezomib by immunoblot analysis. The format is cell-based. In a few lines: (§2)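 KATO III cells were pretreated with 1 μM proteasome inhibitor (MG132 or bortezomib), then exposed to degrader at 100 nM for 6 h. FGFR2 was read by immunoblot against β-actin loading, with ECL detection.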

Data set [5] is described as follows: Tmax in mouse at 20 mg/kg, po measured at 0.25 to 24 hrs by LC-MS/MS analysis. The following applies: in vivo.
The target in data set [6] is Macrophage colony-stimulating factor 1 receptor (Homo sapiens) (UniProt P07333). Briefly: Induction of CSF1R degradation in human THP-1 cells at 0.5 to 10 uM measured for 6 hrs Western blot analysis. The format is cell-based. The following applies: dose 0.0005-10 µM, in the assay text read “0.5 nM to 10 uM” for “0.5 to 10 uM”. In a few lines:
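THP-1 cells exposed 6 h to 0.5–10,000 nM degrader (from 10 mM DMSO stock, final DMSO below 0.5%); lysates in 2× loading buffer, SDS-PAGE, PVDF, anti-CSF1R (1:1000) with β-actin loading control, ECL detection.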
In general terms: Immunoblotting shows a protein as a band on a membrane.

Data set [7] deals with Fibroblast growth factor receptor (Homo sapiens) (UniProt P22607+P11362+P22455+P21802). Description: Induction of FGFR degradation in human KATO III stomach cancer cell line assessed as reduction in FGFR phosphorylation at A-loop Tyr656/657 residue at 25 nM measured for 6 hrs. The format is cell-based. In a few lines:
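KATO III cells treated 6 h at the indicated concentrations with degrader or BGJ398; FGFR A-loop Tyr656/657 autophosphorylation monitored by immunoblot.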

Data set [8] addresses T1, Protein cereblon/Fibroblast growth factor receptor 2. Description: PROTAC activity at CRBN/FGFR2 in human KATO III stomach cancer cell line assessed as FGFR2 degradation measured for 6 hrs in presence of MG132 by immunoblot analysis. The format is cell-based. Put shortly: as §2
Data set [9] in a line: AUC (0 to infinity) in mouse at 3 mg/kg, iv measured at 0.083 to 24 hrs by LC-MS/MS analysis. The following applies: in vivo.
Data set [10] has as its target Mitogen-activated protein kinase kinase kinase 4 (Homo sapiens) (UniProt Q9Y6R4). Briefly: Inhibition of partial length human MAP3K4 at 1000 nM by KINOMEscan analysis relative to control.
Data set [11] is described as follows: Toxicity in ICR mouse assessed as morphological changes in liver at 20 mg/kg, po measured for 30 days by hematoxyin-eosin staining based analysis. The format is organism-based. Conditions: in vivo, 720 h, time 30 day. Put shortly: (§3)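 ICR mice (n = 6) were dosed orally at 20 mg/kg/day for 30 days, alongside vehicle-treated controls. Mortality and clinical signs were checked daily. At the end, body and organ weights were recorded. Heart, liver, spleen, lung and kidney were examined by hematoxylin and eosin staining.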

A short description of data set [12]: Hepatotoxicity in ICR mouse assessed as effect on ALT level at 20 mg/kg, po measured for 30 days. The format is toxicity, organism-based. The following applies: in vivo, 720 h, time 30 day. Put shortly:
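ICR mice given 20 mg/kg/day orally for 30 days (n = 6), vehicle controls; mortality and clinical signs checked daily, then AST/ALT and creatinine, organ weights, haematology and H&E of heart, liver, spleen, lung, kidney.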

The target of data set [13] is Fibroblast growth factor receptor 2 (Homo sapiens) (UniProt P21802). Description: Induction of FGFR2 receptor internalization in human KATO III stomach cancer cell line at 100 nM measured for 6 hrs by immunofluorescence assay. The format is cell-based. The following applies: filed as activator. Put shortly: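 KATO III cells treated with 100 nM for 3 or 6 h, fixed in 2% formaldehyde 2 min, blocked 5% BSA 1 h, anti-FGFR2 overnight, Alexa Fluor 488 secondary 1 h, DAPI 10 min; imaged by fluorescence microscopy.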
Sequence of Fibroblast growth factor receptor 2 (Homo sapiens) (P21802 22-821 limits assumed): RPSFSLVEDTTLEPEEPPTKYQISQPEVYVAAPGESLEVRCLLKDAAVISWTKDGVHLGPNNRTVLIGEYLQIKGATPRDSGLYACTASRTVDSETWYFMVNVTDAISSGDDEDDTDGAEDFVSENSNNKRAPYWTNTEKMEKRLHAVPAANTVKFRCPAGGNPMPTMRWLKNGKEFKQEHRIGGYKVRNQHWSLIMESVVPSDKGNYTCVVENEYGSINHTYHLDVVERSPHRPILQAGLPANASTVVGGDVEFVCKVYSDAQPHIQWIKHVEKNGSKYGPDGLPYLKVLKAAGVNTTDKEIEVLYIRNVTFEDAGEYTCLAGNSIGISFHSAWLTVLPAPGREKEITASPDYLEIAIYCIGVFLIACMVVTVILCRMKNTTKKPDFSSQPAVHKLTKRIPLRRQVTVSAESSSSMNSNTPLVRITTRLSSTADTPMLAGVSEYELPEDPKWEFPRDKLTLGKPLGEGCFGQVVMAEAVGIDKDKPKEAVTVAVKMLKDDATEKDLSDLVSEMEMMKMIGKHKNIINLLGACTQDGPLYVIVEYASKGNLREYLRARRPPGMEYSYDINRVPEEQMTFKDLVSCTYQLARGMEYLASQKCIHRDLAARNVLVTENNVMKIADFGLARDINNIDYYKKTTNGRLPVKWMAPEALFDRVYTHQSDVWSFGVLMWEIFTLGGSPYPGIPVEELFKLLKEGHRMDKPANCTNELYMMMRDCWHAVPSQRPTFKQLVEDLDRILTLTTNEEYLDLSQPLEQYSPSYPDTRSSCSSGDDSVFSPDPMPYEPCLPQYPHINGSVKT

Data set [14] is described as follows: Half life in Sprague-Dawley rat at 3 mg/kg, iv measured at 0.083 to 24 hrs by LC-MS/MS analysis. The format is ADME, organism-based. Conditions: in vivo, time 0.083-24 hrs. In a few lines: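 Male Sprague Dawley rats, single dose i.v. 3 mg/kg or p.o. 20 mg/kg in 10% Solutol, 85% (10% HP-β-CD in saline), 5% DMSO, pH adjusted to 9–10.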
For data set [15], the system named is SNU-16. Briefly: Antitumor activity against human SNU-16 cells xenografted in BALB/c nude mouse assessed as reduction in FGFR phosphorylation in tumor at 20 mg/kg, po measured at 4 hrs. The format is functional, organism-based. Put shortly: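 Female BALB/c nude mice, 5 weeks old (20–22 g), s.c. right-flank SNU-16 implants, randomized by body weight into groups (n = 5) once tumours reached 50–100 mm3. Dosing 20 mg/kg/day intragastric in 0.5% CMC-Na for 15 d; vehicle controls. Tumour width and length measured every 2 days; tumours harvested 4 h after last dose and lysates immunoblotted for pFGFR, FGFR2, pPLCγ, pErk.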

Data set [16] concerns the target Fibroblast growth factor receptor 1 (Homo sapiens) (UniProt P11362). Description: Induction of FGFR1 degradation in human NCI-H1581 cells at 100 nM measured for 6 hrs Western blot analysis relative to control. The format is cell-based. In a few lines:
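NCI-H1581 (FGFR1), MCF7 (FGFR3) and Huh7 (FGFR4) cells, which endogenously express the isoforms, treated with 100 nM for 6 h; isoform levels by Western blot against β-actin, three biologically independent experiments.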

Data set [17] is described as follows: Toxicity in ICR mouse assessed as morphological changes in kidney at 20 mg/kg, po measured for 30 days by hematoxyin-eosin staining based analysis. The format is organism-based. The following applies: in vivo, 720 h, time 30 day. Put shortly:
as §3

Data set [18] can be described thus: Toxicity in ICR mouse assessed as morphological changes in heart at 20 mg/kg, po measured for 30 days by hematoxyin-eosin staining based analysis. The format is organism-based. The following applies: in vivo, 720 h, time 30 day. Put shortly:
as §3

The nature of data set [19]: Toxicity in ICR mouse assessed as change in lung weight at 20 mg/kg, po measured for 30 days. The following applies: in vivo, 720 h, time 30 day. The format is organism-based. Put shortly:
as §3

Data set [20] deals with BaF3. Description: Antiproliferative activity against mouse BaF3 cells expressing Tel-FGFR2 assessed as cell growth inhibition measured after 72 hrs by celltiter-glo reagent based assay. The format is functional. The following applies: BaF3, 72 h. Put shortly: as §1
For orientation: Cellular ATP, detected with luciferase, serves as a proxy for viable cell number.

Structures are written as SMILES. The source made the active and inactive calls. No cut-off for these calls is given here. A value given as a limit tells only on which side of the number the result lay.

T1 sequence (P21802 22-821 limits assumed): as above
T1 sequence (Q96SW2 whole entry partner): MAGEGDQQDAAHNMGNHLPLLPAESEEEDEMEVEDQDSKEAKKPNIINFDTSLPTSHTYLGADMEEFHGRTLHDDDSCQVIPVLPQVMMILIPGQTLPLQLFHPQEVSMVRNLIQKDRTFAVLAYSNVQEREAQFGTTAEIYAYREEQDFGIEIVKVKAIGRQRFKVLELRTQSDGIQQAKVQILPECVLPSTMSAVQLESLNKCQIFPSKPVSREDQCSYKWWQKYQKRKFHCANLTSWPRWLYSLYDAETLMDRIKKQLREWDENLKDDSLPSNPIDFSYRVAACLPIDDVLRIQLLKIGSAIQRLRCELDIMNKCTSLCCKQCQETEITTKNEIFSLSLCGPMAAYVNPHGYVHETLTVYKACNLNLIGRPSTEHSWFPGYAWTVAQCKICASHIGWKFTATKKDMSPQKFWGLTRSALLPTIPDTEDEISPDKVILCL
Sequence of Fibroblast growth factor receptor (Homo sapiens) (P11362 whole entry, looked up): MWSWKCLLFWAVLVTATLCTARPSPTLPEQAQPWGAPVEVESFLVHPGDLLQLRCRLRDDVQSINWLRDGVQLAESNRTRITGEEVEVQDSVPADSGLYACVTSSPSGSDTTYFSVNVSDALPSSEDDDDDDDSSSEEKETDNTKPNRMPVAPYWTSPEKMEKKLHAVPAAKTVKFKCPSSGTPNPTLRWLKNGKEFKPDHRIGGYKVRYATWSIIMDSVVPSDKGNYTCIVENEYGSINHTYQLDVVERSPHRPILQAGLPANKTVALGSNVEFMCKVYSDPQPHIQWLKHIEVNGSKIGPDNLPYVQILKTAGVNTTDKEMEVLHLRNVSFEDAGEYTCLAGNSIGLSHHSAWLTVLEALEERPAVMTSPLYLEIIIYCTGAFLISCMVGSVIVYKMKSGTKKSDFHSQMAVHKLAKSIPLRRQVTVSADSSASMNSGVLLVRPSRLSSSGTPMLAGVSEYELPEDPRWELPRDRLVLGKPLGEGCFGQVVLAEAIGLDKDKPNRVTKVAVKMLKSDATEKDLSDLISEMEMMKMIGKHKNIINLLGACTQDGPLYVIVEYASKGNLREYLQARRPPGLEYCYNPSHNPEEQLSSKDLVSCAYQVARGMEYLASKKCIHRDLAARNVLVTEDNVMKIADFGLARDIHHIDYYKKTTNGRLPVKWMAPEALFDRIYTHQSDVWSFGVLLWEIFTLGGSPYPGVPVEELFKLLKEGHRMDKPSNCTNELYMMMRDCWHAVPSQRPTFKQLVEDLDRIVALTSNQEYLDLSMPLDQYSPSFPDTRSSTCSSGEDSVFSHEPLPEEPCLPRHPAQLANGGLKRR
Sequence of Fibroblast growth factor receptor (Homo sapiens) (P21802 whole entry, looked up): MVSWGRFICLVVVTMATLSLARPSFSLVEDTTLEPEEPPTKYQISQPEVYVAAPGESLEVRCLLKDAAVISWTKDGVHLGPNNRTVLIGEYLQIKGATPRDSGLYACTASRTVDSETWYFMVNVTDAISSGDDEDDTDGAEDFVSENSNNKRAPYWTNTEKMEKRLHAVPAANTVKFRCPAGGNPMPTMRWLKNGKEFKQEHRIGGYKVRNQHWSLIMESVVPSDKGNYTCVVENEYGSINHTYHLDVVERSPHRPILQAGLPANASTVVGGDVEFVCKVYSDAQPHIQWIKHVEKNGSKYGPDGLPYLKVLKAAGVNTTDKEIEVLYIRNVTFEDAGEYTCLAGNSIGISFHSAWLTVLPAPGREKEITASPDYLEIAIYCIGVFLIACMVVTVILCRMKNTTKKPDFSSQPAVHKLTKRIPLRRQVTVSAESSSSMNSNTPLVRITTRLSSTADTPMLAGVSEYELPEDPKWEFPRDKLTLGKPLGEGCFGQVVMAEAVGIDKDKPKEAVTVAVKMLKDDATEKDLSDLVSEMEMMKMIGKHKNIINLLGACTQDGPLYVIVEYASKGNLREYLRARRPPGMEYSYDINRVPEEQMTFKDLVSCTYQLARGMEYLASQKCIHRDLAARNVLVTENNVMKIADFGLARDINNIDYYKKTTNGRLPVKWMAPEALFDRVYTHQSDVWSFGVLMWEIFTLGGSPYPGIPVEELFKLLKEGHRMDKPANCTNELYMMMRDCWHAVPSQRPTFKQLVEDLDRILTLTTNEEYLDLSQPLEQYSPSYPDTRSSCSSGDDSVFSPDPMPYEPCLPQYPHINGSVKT
Sequence of Fibroblast growth factor receptor (Homo sapiens) (P22455 whole entry, looked up): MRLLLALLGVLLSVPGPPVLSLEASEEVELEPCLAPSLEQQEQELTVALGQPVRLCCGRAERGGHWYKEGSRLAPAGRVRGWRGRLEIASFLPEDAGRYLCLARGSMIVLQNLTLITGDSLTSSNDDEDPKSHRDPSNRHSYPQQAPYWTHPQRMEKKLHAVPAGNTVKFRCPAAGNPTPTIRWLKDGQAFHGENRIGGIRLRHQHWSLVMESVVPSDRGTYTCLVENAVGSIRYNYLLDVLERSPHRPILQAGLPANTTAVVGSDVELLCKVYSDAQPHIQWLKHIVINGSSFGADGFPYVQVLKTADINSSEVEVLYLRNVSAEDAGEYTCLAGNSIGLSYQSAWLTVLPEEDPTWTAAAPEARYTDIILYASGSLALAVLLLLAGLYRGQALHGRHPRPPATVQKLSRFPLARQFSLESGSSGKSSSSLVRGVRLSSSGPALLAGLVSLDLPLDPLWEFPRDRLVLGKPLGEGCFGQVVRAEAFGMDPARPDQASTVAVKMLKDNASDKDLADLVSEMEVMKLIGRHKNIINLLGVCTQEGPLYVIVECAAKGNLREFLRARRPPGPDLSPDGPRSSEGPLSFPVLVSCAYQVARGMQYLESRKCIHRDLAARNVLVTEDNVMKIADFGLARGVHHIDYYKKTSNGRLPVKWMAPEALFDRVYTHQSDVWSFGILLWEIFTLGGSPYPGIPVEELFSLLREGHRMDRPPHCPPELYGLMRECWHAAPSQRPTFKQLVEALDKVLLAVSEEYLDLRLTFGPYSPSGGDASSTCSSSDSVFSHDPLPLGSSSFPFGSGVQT
Sequence of Fibroblast growth factor receptor (Homo sapiens) (P22607 whole entry, looked up): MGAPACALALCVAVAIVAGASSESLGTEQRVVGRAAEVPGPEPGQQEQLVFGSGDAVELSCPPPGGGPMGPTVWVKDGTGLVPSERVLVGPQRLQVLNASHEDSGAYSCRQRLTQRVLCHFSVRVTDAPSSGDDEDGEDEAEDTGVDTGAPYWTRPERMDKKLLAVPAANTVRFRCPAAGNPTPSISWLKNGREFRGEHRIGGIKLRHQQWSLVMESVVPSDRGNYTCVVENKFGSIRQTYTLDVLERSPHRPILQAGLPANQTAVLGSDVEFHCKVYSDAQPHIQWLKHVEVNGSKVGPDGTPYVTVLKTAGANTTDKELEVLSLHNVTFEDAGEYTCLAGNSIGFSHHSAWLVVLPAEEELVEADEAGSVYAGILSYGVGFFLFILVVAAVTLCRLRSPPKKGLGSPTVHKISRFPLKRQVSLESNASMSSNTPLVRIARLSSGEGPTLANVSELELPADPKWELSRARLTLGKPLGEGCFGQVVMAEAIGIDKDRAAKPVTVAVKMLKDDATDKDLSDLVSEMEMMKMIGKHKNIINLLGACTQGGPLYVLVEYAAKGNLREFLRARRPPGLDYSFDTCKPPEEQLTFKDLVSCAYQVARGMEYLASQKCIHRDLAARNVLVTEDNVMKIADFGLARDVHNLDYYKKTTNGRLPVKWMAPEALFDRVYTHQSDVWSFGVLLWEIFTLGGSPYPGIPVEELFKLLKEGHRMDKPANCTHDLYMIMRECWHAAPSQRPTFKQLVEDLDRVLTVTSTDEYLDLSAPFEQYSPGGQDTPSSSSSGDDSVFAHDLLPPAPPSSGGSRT

As usually defined, the IC50 is the concentration that gives 50% inhibition. As usually defined, the Tmax is the time at which the peak concentration occurs. What is called AUC(0-inf) is total exposure, with the tail of the curve extrapolated. Read a high AUC(0-inf) as high exposure. In general, inhibition refers to the change of the read-out against control, counted positive when it falls. Read a high inhibition as strong suppression. As a reminder, the half-life is how long it takes for the measured level to halve. For `COc1cc(OC)c(Cl)c(NC(=O)N(C)c2cc(Nc3ccc(N4CCN(C(=O)C5CCN(c6ccc7c(c6)C(=O)N(C6CCC(=O)NC6=O)C7=O)CC5)CC4)cc3)ncn2)c1Cl` (stereo not given), the figures for the IC50 in data set [1], in [2] and in data set [20] were > 10000 nM, 125 nM and 10.3 nM, respectively. Moreover, the Activity result is “Non-Toxic” in [3]; “Non-Toxic” in data set [11]; “Non-Toxic” in data set [12]; 43% in data set [16]; “Non-Toxic” in [17]; “Non-Toxic” in [18]. The Activity result in data set [19] is on record as “Non-Toxic”. The outcome in data set [4], in [6] and in data set [8] was inactive. In addition, the Tmax in data set [5] was 2.67 h. Besides, the outcome in [7], in data set [13] and in data set [15] was Active. Moreover, the AUC(0-inf) in [9] came out at 422 ng·h/mL. Besides, the inhibition in [10] is 45%. In addition, in [14], the half-life was 0.97 h.
